Assay outcomes from PubChem.
HUVEC inhibit: inhibitors of human endothelial cell proliferation. AID 648. viability, % at 10 µM (by protocol). HUVEC proliferation, CellTiter-Glo luminescence, 72 h; stronger effect = lower value. 1.1% of 86,000 active;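 active = viability at or below 30%; inactive = viability above 30%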;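 note: 100% = median luminescence of DMSO-only cell control wells on each plate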
H69AR growth 86K: growth inhibitors of human H69AR lung tumor cells. H69AR lung tumor viability, ATP luminescence, 72 h; stronger effect = lower value. viability, % at 10 µM. 6% of 85,000 active;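 active = viability at or below 40%; inactive = viability above 40%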;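 note: multidrug resistant small cell line overexpressing MRP-1 efflux transporter; 100% = mean luminescence of untreated control wells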
bCat KO growth: beta-catenin-lacking colon tumor cell growth suppression | 1.5% of 140,000 active | viability, % at 10 µM | AID 818 | HCT116 beta-catenin knockout viability, CellTiter-Glo, 60 h; stronger effect = lower value;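 active = viability at or under a set limit, the compound median less 4 SD, cut at about 6% in these data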;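 note: 0% = Hyamine 1622 control at 20 µM and 100% = untreated cell control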
HCT116 PTEN-null: suppresses growth of cells with PTEN deletion; HCT116 PTEN-null viability, CellTiter-Glo, 60 h; stronger effect = lower value; viability, % at 10 µM; 1.2% of 140,000 active;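 active = viability at or below a set limit, 4 SD under the median of all tested compounds, cut at about 3.7% in these data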;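 note: PTEN knockout HCT116 line with beta catenin targeted HCT116 as companion control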
Lung fibro prol: blocks proliferation of human lung fibroblasts; AID 719; 1.1% of 85,000 active; viability, % at 10 µM; LL 47 human lung fibroblast viability, ATP luminescence; stronger effect = lower value;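 active = viability at or below 50% in the single dose screen; inactive = viability above 50%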;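 note: compound exposure lasted 72 h before the ATP readout; 100% = median luminescence of untreated cell-only wells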
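Assay system: human lung fibroblast line LL 47, low passage. Input: 1,150 fibroblasts seeded per well. Times: overnight cell rest, 72 h compound treatment at 37 °C. Evaluation: % viability of median cell-only signal. Technique: luminescent ATP detection, CellTiter-Glo. Control set: cell-only wells, no compound.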
The depositor's hits bear a star; / = no result shown. Only a selection was taken, and hits are over-represented in it overall.

SMILES | HUVEC inhibit | H69AR growth 86K | bCat KO growth | HCT116 PTEN-null | Lung fibro prol
CN1/C(=C\C(=O)c2cccs2)Sc2ccccc21 | 71 | 40* | 66 | 64 | 81
CC(C)(C)c1cc(NC(=O)CCSc2nnc3ccccn23)cc(C(C)(C)C)c1 | 46 | 53 | 38 | 50 | 46*
Cc1oc2nc(SCC(=O)N3CCCCC3)nc(N)c2c1C | / | / | 99 | 104 | /
CCOc1ccccc1NC(=O)CN(c1ccc(OC)cc1)S(=O)(=O)c1c(C)noc1C | 47 | 88 | 18 | 13 | 47*
CCCCCn1c(=O)[nH]c2cc(C(=O)N3CCN(CC)CC3)ccc2c1=O | 99 | 80 | 90 | 95 | 92
CSC(=Nc1cccc(C)c1)NC#N | / | / | 84 | 92 | /
COc1cc(/C=C(/C(=O)c2cccs2)c2nc3ccccc3[nH]2)ccc1O | 38 | 2.0* | 3.8* | 2.0* | 11*
Cc1ccc(Nc2ncnc3c2oc2ccccc23)cc1 | 82 | 54 | 90 | 91 | 99
O=C(O)c1ccc(Cl)c(NC(=O)C2CCCN2S(=O)(=O)c2cccc3nsnc23)c1 (stereo not given) | 101 | 107 | 81 | 86 | 97
COc1cccc(-c2nc(CS(=O)(=O)CC(=O)Nc3cccc(C)c3C)c(C)o2)c1 | 100 | 1.5* | 93 | 97 | 97
COc1ccc(NC(=O)C2CCCN2S(=O)(=O)c2cccc3cccnc23)c(OC)c1 (stereo not given) | 107 | 101 | 87 | 85 | 89
Cc1ccc(S(=O)(=O)N(C(=O)c2ccncc2)c2ccc(OC(=O)c3ccncc3)c3ccccc23)cc1 | / | / | 9 | 6 | /
CCOC(=O)C(NCc1ccco1)(NC(=O)c1ccccc1)C(F)(F)F (stereo not given) | / | / | 93 | 107 | /
O=C(CN1CCN(C2CCCCC2)CC1)c1ccc2cc[nH]c2c1 | 98 | 88 | 87 | 98 | 90
CCOc1ccccc1C(=O)N(Cc1ccccc1)Cc1cc2cc3c(cc2[nH]c1=O)OCCO3 | 19* | 9.0* | / | / | 26*
CC(C)(C)n1cnc2cc(NS(=O)(=O)c3ccccc3)ccc21 | 100 | 98 | 86 | 90 | 39*
CCOc1ccc(OCC)c(NC(=O)CN2CCN(c3cccc(C)c3)C(C)C2)c1 (stereo not given) | 63 | 19* | 32 | 88 | 76
COc1cc(NC(=O)Cc2ccc([N+](=O)[O-])cc2)c(C(=O)O)cc1OC | / | / | 95 | 92 | /
COc1ccc(Cl)cc1Nc1nc(-c2sc(NC(=O)c3ccccc3)nc2C)cs1 | / | / | 1.2* | 1.1* | /
CCN(C(=O)CCc1nc(-c2ccccc2F)no1)c1cc(OC)ccc1OC | 102 | 91 | 72 | 65 | 97
Cn1c2ccccc2c(=O)c2c(=O)n(C3CCCCCC3)c(C3CCCCC3)nc21 | / | / | 5.2* | 2.5* | /
CCOc1cc(/C=C(\C#N)C(=O)NCC2CCCO2)ccc1O (stereo not given) | / | / | 88 | 101 | /
CCOc1ccc(-c2csc(/C(C#N)=C\c3ccc(O)c([N+](=O)[O-])c3)n2)cc1 | / | / | 5.5* | 5 | /
CC1CC(N(C(=O)c2ccco2)c2ccccc2)c2ccccc2N1 (stereo not given) | 65 | 15* | 82 | 72 | 90
Cc1cccc2c(SCC(=O)NCC3CCCO3)nc(-c3ccc(F)cc3)nc12 (stereo not given) | / | / | 89 | 75 | /
SMILES | HUVEC inhibit | H69AR growth 86K | bCat KO growth | HCT116 PTEN-null | Lung fibro prol
COCCN(C(=O)CCl)C(C(=O)NC1CCCCC1)c1ccccc1C (stereo not given) | / | / | 5.2* | 3.2* | /
COc1ccc(C(=O)Nc2ccccc2C(=O)N(Cc2ccco2)C(C(N)=O)C(C)C)cc1 (stereo not given) | 64 | 5.6* | 1.1* | 1.0* | 42*
C=C(C)COc1ccc(-c2[nH]ncc2-c2ccccc2OC)c(O)c1 | 32 | 6.0* | 53 | 44 | 64
CC(C)OCCCNC(=O)CCC(=O)NNc1nc2ccccc2c2nc(-c3ccccc3)nn12 | / | / | 61 | 75 | /
Cc1ccc(C)c(C(C)NC(=O)c2ccccc2Br)c1 (stereo not given) | / | / | 96 | 87 | /
COc1cc(C2=NOC(C(=O)NCc3ccc(F)cc3)C2)cc(OC)c1OC (stereo not given) | / | / | 15 | 12 | /
CC(C)(C)/C(O)=C/c1nc2ccccc2[nH]c1=O | / | / | 94 | 100 | /
C=CCOC(=O)/C(=C/c1cccc2ccccc12)NC(=O)c1ccccc1 | / | / | 88 | 88 | /
CCc1nc(SCCO)c2oc3ccccc3c2n1 | 89 | 90 | 97 | 87 | 91
N=c1n(CCN2CCCCC2)c2ccccc2n1CC(O)c1cccc(Br)c1 (stereo not given) | 65 | 22* | 12 | 11 | 46*
COC(=O)c1[nH]c(C)c(/C(O)=C2\C(=O)C(=O)N(CCN(C)C)C2c2cccs2)c1C (stereo not given) | / | / | 98 | 103 | /
Cc1cccc(C)c1OCC(=O)N=Nc1c(O)[nH]c2ccc(Br)cc12 | 17* | 1.9* | 97 | 104 | 98
Cn1c(=O)c2c(ncn2CC(COCc2ccc(Cl)cc2)OCc2ccc(Cl)cc2)n(C)c1=O (stereo not given) | 81 | 35* | 59 | 50 | 97
Nc1nc(Nc2cccc3ccccc23)nc(C2CCCC2=O)n1 (stereo not given) | 15* | 0.8* | 77 | 60 | 91
CCOC(=O)C1CCCN(C(=O)CN2CCN(Cc3ccc(Cl)cc3)C2=O)C1 (stereo not given) | 111 | 103 | 86 | 85 | 97
CCN1CCc2c(sc(NC(=O)Nc3ccc(Cl)c(Cl)c3)c2C(N)=O)C1 | / | / | 14 | 3.8* | /
CSCc1nnc(NC(=O)c2ccc(S(=O)(=O)N(CC(C)C)CC(C)C)cc2)o1 | / | / | 9 | 11 | /
CCC(=O)N1CCc2cc(Br)cc(S(=O)(=O)N3CCCCCC3)c21 | 100 | 75 | 86 | 79 | 104
Cc1ccc(Cl)cc1NC1=C/C(=N\S(=O)(=O)c2cccs2)c2ccccc2C1=O | / | / | 1.6* | 1.1* | /
CCOC(=O)c1cnc(SCc2nc(N)nc(Nc3ccccc3)n2)nc1N | 106 | 32* | 46 | 37 | 97
Cc1ccc(CN(CC(=O)NC2CCCC2)C(=O)CSc2nnc(COc3ccccc3)o2)cc1 | 48 | 16* | 91 | 83 | 86
Cc1nc2sc(C(c3ccco3)N3CCc4ccccc4C3)c(O)n2n1 (stereo not given) | 92 | 86 | / | / | 100
COC(=O)c1ccc2c(c1)C(C)(C)C(/C=C/c1ccc(O)cc1)=[N+]2C | / | / | 1.9* | 1.7* | /
CCOC(=O)c1c(NC(=O)c2csc(C)c2)sc(C(C)=O)c1C | 98 | 108 | / | / | 120
O=C(NC1CCCC1)c1cnn2c(C(F)(F)F)cc(-c3ccco3)nc12 | 85 | 33* | 68 | 62 | 78
CCOC(=O)c1cnc(SCC(=O)Nc2cc(OC)cc(OC)c2)nc1N | 88 | 81 | 80 | 85 | 89
CCOc1cc(S(=O)(=O)NCc2ccccc2)ccc1F | 104 | 99 | 100 | 105 | 95
CS(=O)(=O)N(CC(=O)N1CCc2ccccc2C1)Cc1ccc(Cl)cc1 | 92 | 85 | 84 | 72 | 94
COc1ccc(CCNc2nnc(Sc3nnnn3-c3ccccc3)s2)cc1OC | 42 | 29* | 14 | 22 | 56
